Test [1] addresses T1, D-aspartate oxidase (Homo sapiens, UniProt Q99489).
T1 sequence (Q99489 whole entry): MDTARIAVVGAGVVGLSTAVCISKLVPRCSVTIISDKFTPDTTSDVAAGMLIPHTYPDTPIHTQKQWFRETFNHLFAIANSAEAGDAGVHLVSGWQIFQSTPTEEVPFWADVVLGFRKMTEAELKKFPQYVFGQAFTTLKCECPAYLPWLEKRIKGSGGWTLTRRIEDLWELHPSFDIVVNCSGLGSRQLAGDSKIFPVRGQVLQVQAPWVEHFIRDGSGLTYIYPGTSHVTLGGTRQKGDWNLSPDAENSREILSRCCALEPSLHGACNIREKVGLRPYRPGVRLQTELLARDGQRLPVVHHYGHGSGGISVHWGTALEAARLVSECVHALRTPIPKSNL
The test is described as follows: (§1) Inhibition of human recombinant N-terminal His-tagged DDO expressed in Escherichia coli BL21(DE3) using D-aspartate as substrate by colorimetric assay. The gist of the method:
(§2)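 Purified enzyme (0.23–4.2 μg) with 10 mM D-Asp in air-saturated 40 mM sodium pyrophosphate pH 8.3, 23 U catalase, 60 μM FAD; 37 °C, 10 min; trichloroacetic acid stop; 2-oxo acid measured as 2,4-dinitrophenylhydrazone at A445.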

Test [2] concerns the target T2, Serine racemase (Homo sapiens, UniProt Q9GZT4).
T2 sequence (Q9GZT4 whole entry): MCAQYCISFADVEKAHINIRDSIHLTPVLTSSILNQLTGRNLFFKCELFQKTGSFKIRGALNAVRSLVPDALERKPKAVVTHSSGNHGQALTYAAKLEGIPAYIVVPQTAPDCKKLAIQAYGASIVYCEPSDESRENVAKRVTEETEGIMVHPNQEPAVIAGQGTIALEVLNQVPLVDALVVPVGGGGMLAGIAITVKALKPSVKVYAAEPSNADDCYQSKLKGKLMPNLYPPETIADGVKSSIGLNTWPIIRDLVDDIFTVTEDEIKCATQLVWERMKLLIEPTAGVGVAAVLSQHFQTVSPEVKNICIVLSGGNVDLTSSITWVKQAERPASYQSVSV
Kind of test: (§3) Inhibition of human recombinant N-terminal His-tagged serine racemase expressed in Escherichia coli BL21(DE3) using L-serine as substrate after 10 mins by fluorescence assay. The gist of the method: (§4)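 Purified enzyme (30 μg) in 40 mM Tris-HCl pH 8.0, 60 μM pyridoxal phosphate, 1 mM MgCl2, ATP, 1 mM dithiothreitol, 10 mM L-Ser, with compound; 37 °C, 10 min; methanol stop. D-Ser quantified by OPA/Boc-L-cysteine derivatization and reversed-phase HPLC fluorescence (ex 344, em 443 nm).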

The target of test [3] is T3, D-amino-acid oxidase (Homo sapiens, UniProt P14920). Kind of test: Competitive inhibition of human recombinant N-terminal His-tagged DAO expressed in Escherichia coli BL21(DE3) using D-alanine as substrate by Lineweaver-Burk plot analysis. The method in brief: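 Purified N-terminal His-tagged human DAO from E. coli BL21(DE3)pLysS. Colorimetric 2-oxo acid assay in air-saturated 40 mM sodium pyrophosphate pH 8.3 with catalase, 60 μM FAD and 0.5–40 mM D-Ala, 37 °C for 10 min. Stopped with TCA, derivatized with 2,4-dinitrophenylhydrazine, read at A445. Lineweaver–Burk plots; Ki confirmed by slope replot against inhibitor concentration. Three independent experiments.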
Target sequence in this assay (P14920 whole entry, looked up): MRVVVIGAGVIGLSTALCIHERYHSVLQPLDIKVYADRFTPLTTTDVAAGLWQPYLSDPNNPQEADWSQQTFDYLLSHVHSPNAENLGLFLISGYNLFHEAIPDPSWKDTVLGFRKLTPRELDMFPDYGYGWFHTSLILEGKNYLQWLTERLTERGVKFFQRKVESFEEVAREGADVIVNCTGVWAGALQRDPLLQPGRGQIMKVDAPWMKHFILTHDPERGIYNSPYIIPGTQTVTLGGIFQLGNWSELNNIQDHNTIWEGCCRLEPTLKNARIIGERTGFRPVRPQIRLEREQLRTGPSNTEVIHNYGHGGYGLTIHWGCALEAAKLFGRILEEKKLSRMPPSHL

Test [4] concerns the target T3, D-amino-acid oxidase. Kind of test: Inhibition of human recombinant N-terminal His-tagged DAO expressed in Escherichia coli BL21(DE3) using D-serine as substrate by colorimetric assay.
The subject of test [5] is HEK293. The test is described as follows: Effect on L-alanine level in G418-resistant HEK293 cells at 17 uM by HPLC analysis relative to vehicle-treated control. It is filed as functional, cell-based. The settings on record: Homo sapiens. The gist of the method: (§5)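 293/NEO (empty-vector, G418-selected) or 293.HA-hDAO-24 (stable N-terminal HA-tagged human DAO) cells, 1 × 10^6 seeded, maintained in DMEM/10% FBS/800 μg/mL G418; next day fresh medium, compound or vehicle (5% DMSO solution) for 30 min, then 17 mM D-Ala for 24 h. Methanol extraction; D-/L-Ala by OPA/NAC derivatization HPLC with fluorescence; mean ± SD of three assays; Dunnett test vs vehicle.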

Test [6] relates to HEK293/NEO. Kind of test: Effect on L-alanine level in G418-resistant HEK293/NEO cells at 17 uM by HPLC analysis relative to vehicle-treated control. It is filed as functional, cell-based. The settings on record: Homo sapiens. The method in brief: as §5
Test [7] deals with D-amino-acid oxidase (Homo sapiens), P14920 [Y224F]. Kind of test: (§6) Inhibition of human recombinant N-terminal His-tagged DAO Y224F mutant expressed in Escherichia coli BL21(DE3) using D-alanine as substrate after 10 mins by Lineweaver-Burk plot analysis.
In test [8] the test system is D-amino-acid oxidase (Homo sapiens), P14920 [Y224A]. Kind of test: (§7) Inhibition of human recombinant N-terminal His-tagged DAO Y224A mutant expressed in Escherichia coli BL21(DE3) using D-alanine as substrate after 10 mins by Lineweaver-Burk plot analysis.
Test [9] deals with T3, D-amino-acid oxidase. The following applies: HEK293/NEO, 17 uM.
Target sequence in this assay (P14920 whole entry, looked up): as above
Test [10] has as its target T4, D-aspartate oxidase (Homo sapiens) (UniProt Q99489).
T4 sequence (whole entry): T1 sequence (Q99489 whole entry)
Described as §1. The method in brief:
as §2

The target of test [11] is T3, D-amino-acid oxidase. The test is described as follows: Inhibition of human recombinant N-terminal His-tagged DAO expressed in Escherichia coli BL21(DE3) using D-alanine as substrate by colorimetric assay.
For test [12], the target named is T5, Serine racemase (Homo sapiens) (UniProt Q9GZT4).
T5 sequence (whole entry): T2 sequence (Q9GZT4 whole entry)
The test is described as §3. The method in brief:
as §4

The target in test [13] is T3, D-amino-acid oxidase. The test is described as follows: Inhibition of human recombinant N-terminal His-tagged DAO expressed in Escherichia coli BL21(DE3) using D-alanine as substrate assessed as residual activity at 10000 uM by colorimetric assay relative to control. The gist of the method: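 Purified enzyme (0.23–4.2 μg) in air-saturated 40 mM sodium pyrophosphate pH 8.3, 23 U catalase, 60 μM FAD, 10 mM D-amino acid substrate, with compound; 37 °C, 10 min; stopped with trichloroacetic acid. 2-Oxo acid reacted with 2,4-dinitrophenylhydrazine, A445 read against substrate-free blank.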
Target sequence in this assay (P14920 whole entry, looked up): as above

The target in test [14] is T3, D-amino-acid oxidase. Kind of test: Inhibition of human recombinant N-terminal His-tagged DAO expressed in Escherichia coli BL21(DE3) using D-alanine as substrate by Lineweaver-Burk plot analysis.
Target sequence in this assay (P14920 whole entry): as the sequence (P14920 whole entry, looked up) above
The target in test [15] is T3, D-amino-acid oxidase. The settings on record: HEK293, 83 uM.
Target sequence in this assay (P14920 whole entry, looked up): as above
Test [16] relates to HEK293/NEO. The test is described as follows: Effect on L-alanine level in G418-resistant HEK293/NEO cells at 83 uM by HPLC analysis relative to vehicle-treated control. It counts as functional, cell-based. The settings on record: Homo sapiens. The gist of the method:
as §5

Test [17] concerns the target T3, D-amino-acid oxidase. The test is described as follows: Inhibition of human recombinant DAO expressed in G418-resistant HEK293/NEO cells assessed as effect on D-alanine level at 83 uM incubated for 30 mins prior to D-alanine addition measured after 24 hrs by HPLC analysis relative to vehicle-treated control. It is filed as cell-based. The gist of the method:
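HEK293 cells stably carrying HA-tagged human DAO (clone 293.HA-hDAO-24) or empty vector (293/NEO), seeded at 1 × 10^6. Next day, fresh medium and 83 μM compound or vehicle (5% DMSO solution) for 30 min, then 17 mM D-Ala for 24 h. Cells methanol-extracted; D-/L-Ala by OPA/NAC-derivatized HPLC. Three independent assays, Dunnett test vs vehicle.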
Target sequence in this assay (P14920 whole entry, looked up): as above

The subject of test [18] is HEK293. The test is described as follows: Effect on L-alanine level in G418-resistant HEK293 cells at 83 uM by HPLC analysis relative to vehicle-treated control. It counts as functional, cell-based. The following applies: Homo sapiens. The method in brief:
as §5

In test [19] the target is D-amino-acid oxidase (Homo sapiens, UniProt P14920, Y224F). Described as §6.
The target in test [20] is T3, D-amino-acid oxidase. Kind of test: Binding affinity to human recombinant N-terminal His-tagged DAO expressed in Escherichia coli BL21(DE3) at 200 uM after 2 to 30 mins by absorption spectra analysis.
Target sequence in this assay (P14920 whole entry, looked up): as above
Test [21] deals with D-amino-acid oxidase (Homo sapiens, UniProt P14920, Y224A). Described as §7.
The target in test [22] is T3, D-amino-acid oxidase. The test is described as follows: Binding affinity to human recombinant N-terminal His-tagged DAO expressed in Escherichia coli BL21(DE3) at 40 uM after 2 to 30 mins by absorption spectra analysis. The following applies: 200 uM, in the assay text read “at 200 uM” for “at 40 uM”. The method in brief:
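Purified enzyme at 1.7 μg/μL in 10 mM sodium pyrophosphate pH 8.3 with 2 mM EDTA, 5 mM 2-mercaptoethanol, 10% (v/v) glycerol; wavelength scans at 25 °C before and after compound addition (final 40 μM or 200 μM depending on compound), recorded at indicated times; binding inferred from perturbation of the absorption spectrum.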

Test [23] addresses T3, D-amino-acid oxidase.
Target sequence in this assay (P14920 whole entry): as the sequence (P14920 whole entry, looked up) above

Molecules are shown by their SMILES. Activity calls are given as the source filed them. The rule behind the calls is not given here.

As a reminder, the IC50 is the concentration that inhibits the measured activity by half. The Ki is a dissociation constant, usually derived from enzyme kinetics or from competition with a known ligand.

Sequence of D-amino-acid oxidase (Homo sapiens), P14920 [Y224A] (P14920 whole entry Y224A): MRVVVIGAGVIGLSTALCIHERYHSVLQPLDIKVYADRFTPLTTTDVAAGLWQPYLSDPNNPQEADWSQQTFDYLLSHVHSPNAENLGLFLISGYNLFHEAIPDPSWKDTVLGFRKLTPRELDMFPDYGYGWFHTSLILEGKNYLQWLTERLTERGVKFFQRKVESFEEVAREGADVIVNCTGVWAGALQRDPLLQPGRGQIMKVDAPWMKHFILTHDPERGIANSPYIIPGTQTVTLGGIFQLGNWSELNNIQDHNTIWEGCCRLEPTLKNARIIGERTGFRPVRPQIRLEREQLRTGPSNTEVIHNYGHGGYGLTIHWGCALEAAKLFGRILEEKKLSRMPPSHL
Sequence of D-amino-acid oxidase (Homo sapiens), P14920 [Y224F] (P14920 whole entry Y224F): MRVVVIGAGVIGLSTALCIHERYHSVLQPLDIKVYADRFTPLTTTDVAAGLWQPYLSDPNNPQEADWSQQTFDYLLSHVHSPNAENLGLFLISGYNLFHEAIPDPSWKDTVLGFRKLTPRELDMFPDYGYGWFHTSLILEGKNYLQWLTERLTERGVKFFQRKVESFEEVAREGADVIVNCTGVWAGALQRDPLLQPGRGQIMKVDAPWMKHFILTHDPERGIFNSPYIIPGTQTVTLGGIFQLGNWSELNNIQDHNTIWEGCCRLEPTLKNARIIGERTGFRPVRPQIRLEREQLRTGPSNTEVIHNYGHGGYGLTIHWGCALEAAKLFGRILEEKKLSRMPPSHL
Sequence of D-amino-acid oxidase (Homo sapiens, UniProt P14920, Y224A) (P14920 whole entry Y224A): as the sequence (P14920 whole entry Y224A) above
Sequence of D-amino-acid oxidase (Homo sapiens, UniProt P14920, Y224F) (P14920 whole entry Y224F): as the sequence (P14920 whole entry Y224F) above

Consider `O=C(O)c1cc2occc2[nH]1`, for which the half-inhibitory concentration (IC50) in test [1] and in [2] was above 100 µM in each case. The inhibition entry in [3] was “Active”. In addition, the inhibition entry in test [4], in [7] and in [8] was “Dose-dependent effect” throughout. Also, the result in test [5] and in test [6] was inactive. Also, the inhibition result in [9] is “inactive”.
As to `O=C(O)/C=C/c1cccc(O)c1`, the half-inhibitory concentration (IC50) is above 10000 µM in test [1], above 10000 µM in test [11], 8390 µM in [2] and 6270 µM in test [4]. Also, the inhibition entry in test [10], in test [11], in test [12] and in test [4] was “Dose-dependent effect” in each case. Further, in test [13], the Activity was found to be 51.5%.
Consider `CCCc1sc(C(=O)O)cc1CC`, for which the IC50 in [1] was above 10000 µM; in [11], above 10000 µM; in test [2], above 10000 µM; in test [4] it was 7900 µM. Moreover, the inhibition result in test [10], in test [11] and in test [12] was “Dose-dependent effect” in each case. Besides, in [13], the Activity was determined as 67.1%.
Consider `O=c1oc2ccccc2cc1O` [3-HYDROXYCOUMARIN], for which the half-inhibitory concentration (IC50) in [1] is 7580 µM; in test [11], 0.943 µM; in test [2], above 10000 µM; in test [4] it was 0.44 µM. Moreover, the inhibition entry in [10], in test [11], in [12], in test [4], in test [7] and in test [8] was “Dose-dependent effect” each time. Also, the inhibition constant (Ki) in test [14] is 0.156 µM; in [19], 0.265 µM; in test [21], 3.69 µM. Also, the inhibition result in [15] and in test [3] was “Active” throughout. The result in [5], in test [16], in test [18] and in test [6] was inactive. Also, the inhibition result in [17] is “inactive”. In [20], the result was Active.
For `O=C(O)c1ccccc1` [BENZOIC ACID], the half-maximal inhibitory concentration (IC50) in test [1] was above 10000 µM; in [11], 65.7 µM; in test [2], above 10000 µM; in test [4] it was 46.9 µM. For the same molecule, the outcome in [22] was Active. Further, the Ki came to 10.9 µM in [14], 7 µM in test [23], 54 µM in test [19] and 37.5 µM in [21]. Also, the inhibition result in test [3] is “Active”. Besides, the inhibition result in test [4], in test [7] and in [8] was “Dose-dependent effect” each time.

The values are drawn from ChEMBL document CHEMBL2321703, “Identification of novel D-amino acid oxidase inhibitors by in silico screening and their functional characterization in vitro” (J Med Chem, 2013).
